Measured values: ChEMBL document CHEMBL4373680, “Small antibacterial molecules highly active against drug-resistant Staphylococcus aureus” (Medchemcomm, 2019)

Key:
[1] = tested on: Staphylococcus aureus; test: Antibacterial activity against methicillin-resistant Staphylococcus aureus ATCC 33591 after 24 hrs by tecan plate reader analysis; format: functional; conditions: ATCC 33591, 24 h
Method in brief: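 Colony grown 24 h on NB agar at 37 °C, then 6 h in nutrient broth to mid-log (10⁸ CFU/mL by drop plating), diluted to 10⁵ CFU/mL in Mueller Hinton broth; added 9:1 to two-fold serial compound dilutions in MHB. Incubated 24 h, 37 °C; OD600 read. Triplicate per concentration, experiment run twice; MIC taken from the range of triplicate OD values.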

[2] = tested on: Escherichia coli; test: Antibacterial activity against Escherichia coli MTCC 443 after 24 hrs by tecan plate reader analysis; format: functional; conditions: MTCC 443, 24 h
Method in brief: (§1)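 Broth microdilution MIC. Glycerol stocks grown on MacConkey agar 24 h at 37 °C, then a single colony in nutrient broth 6 h to mid-log (~10⁸ CFU/mL). Cells diluted to 10⁵ CFU/mL in Mueller Hinton broth and added to two-fold compound dilutions. Incubated 24 h at 37 °C, OD600 read. Triplicate wells, experiment run twice.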

[3] = tested on: Acinetobacter baumannii; test: Antibacterial activity against Acinetobacter baumannii MTCC 1425 after 24 hrs by tecan plate reader analysis; format: functional; conditions: MTCC 1425, 24 h; method in brief: as §1
[4] = tested on: Klebsiella pneumoniae; test: Antibacterial activity against Klebsiella pneumoniae ATCC 700603 after 24 hrs by tecan plate reader analysis; format: functional; conditions: Klebsiella pneumoniae, 700603, 24 h; method in brief: as §1
[5] = tested on: Pseudomonas aeruginosa; test: Antibacterial activity against Pseudomonas aeruginosa MTCC 424 after 24 hrs by tecan plate reader analysis; format: functional; conditions: MTCC 424, 24 h; method in brief: as §1
[6] = Hemolytic activity in human erythrocytes after 1 hr; format: ADME, cell-based, Erythrocyte
Method in brief: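 Heparinized donor blood. Erythrocytes washed three times in PBS and resuspended to 5 vol%, then mixed 3:1 with compound serially diluted in water. Incubated 1 h at 37 °C and centrifuged. Supernatant A540 read; % hemolysis relative to water and 0.1 vol% Triton-X controls.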

[7] = Selectivity index, ratio of HC50 for human erythrocytes to MIC for Escherichia coli MTCC 443; format: toxicity; conditions: read-out: Selectivity Index

Row | SMILES | MIC [1] [µg/mL] | MIC [2] [µg/mL] | MIC [3] [µg/mL] | MIC [4] [µg/mL] | MIC [5] [µg/mL] | HC50 at 1 h [6] [µg/mL] | selectivity ratio [7]
1 | CCCCCCCCCCCCNC(=O)C[N+](C)(CCO)CCCCCC[N+](C)(CCO)CC(=O)NCCCCCCCCCCCC.[Br-].[Br-] (stereo unspecified) | 1 to 2 | 8 | 4 | 128 | 128 to 256 | 31 | –
2 | CCCCCCCCCCCCNC(=O)C[N+](C)(CCO)CCCCCCCC[N+](C)(CCO)CC(=O)NCCCCCCCCCCCC.[Br-].[Br-] (stereo unspecified) | 2 | 32 | 4 | 64 | 64 to 128 | 29 | –
3 | CCCCCCCCCCNC(=O)C[N+](C)(CCO)CCC[N+](C)(CCO)CC(=O)NCCCCCCCCCC.[Br-].[Br-] (stereo unspecified) | 1 | 1 | 2 | 4 | 2 | 34 | –
4 | CCCCCCCCCCCCNC(=O)C[N+](C)(CCO)CCC[N+](C)(CCO)CC(=O)NCCCCCCCCCCCC.[Br-].[Br-] (stereo unspecified) | 2 | 16 | 8 | 128 to 256 | 64 to 128 | 37 | –
5 | CCCCCCCCCCCCNC(=O)C[N+](C)(CCO)CCCCCCCCCC[N+](C)(CCO)CC(=O)NCCCCCCCCCCCC.[Br-].[Br-] (stereo unspecified) | 4 | 32 | 8 | 64 to 128 | 64 to 128 | 32 | –
6 | CCCCCCNC(=O)C[N+](C)(CCO)CCCCCCCC[N+](C)(CCO)CC(=O)NCCCCCC.O=C([O-])C(F)(F)F.O=C([O-])C(F)(F)F (stereo unspecified) | 128 | 256 | > 256 | > 256 | > 256 | > 1020 | –
7 | CCCCCCCCCCCCNC(=O)C[N+](C)(CCO)CCCCCCCCCCCC[N+](C)(CCO)CC(=O)NCCCCCCCCCCCC.[Br-].[Br-] (stereo unspecified) | 2 to 4 | 32 | 32 | 128 to 256 | 64 | 22 | –
8 | CCCCCCCCCCNC(=O)C[N+](C)(CCO)CCCCCCCCCC[N+](C)(CCO)CC(=O)NCCCCCCCCCC.[Br-].[Br-] (stereo unspecified) | 0.5 | 2 | 1 | 4 | 8 | 18 | –
9 | CCCCCCCCCCNC(=O)C[N+](C)(CCO)CCCCCCCC[N+](C)(CCO)CC(=O)NCCCCCCCCCC.[Br-].[Br-] (stereo unspecified) | 0.5 | 1 | 1 | 2 | 4 | 25 | –
10 | CCCCCCNC(=O)C[N+](C)(CCO)CCCCCCCCCC[N+](C)(CCO)CC(=O)NCCCCCC.O=C([O-])C(F)(F)F.O=C([O-])C(F)(F)F (stereo unspecified) | 8 | 8 | 256 | > 256 | 256 | > 1020 | 125
